A selection: hits, their analogues and other compounds. The true share with any hit is near 5.8%.
Pyk2 oligo antag = antagonists of human Pyk2 oligomerization | Q14289 | Q293 cells, Pyk2 FERM NanoBiT luminescence; stronger effect = lower value | z-score (the deposit names both 25 µM and 10 µM) | hit rate 0.83% among 99,000;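 active = Z-score of -3 or lower, scaled per plate to the spread of control and sample wells; inactive = z-score above -3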;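 also: negative z-score means lost luminescence so less FERM oligomerization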
FAK inh = blocks human focal adhesion kinase activity; Q05397; biochemical FAK kinase activity assay; inhibition, %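 (tested at 7 µM)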; hit rate 0.84% among 97,000; AID 727; in the data active = inhibition above about 19%;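 also: 0% = DMSO and 100% = reference compound high control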
HIV Rev-RRE inh = inhibitors of HIV-1 Rev-RRE RNA interaction; hit rate 0.79% among 97,000; P05866; inhibition, % at 8 µM; Rev peptide-RRE RNA binding, FRET;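 active = inhibition above the screen-wide mean plus 3 SD, cut at about 35% in these data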;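 also: 0% = median DMSO wells and 100% = median Neomycin B control wells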
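Assay system: Labelled RRE RNA duplex and labelled Rev peptide | Times: 5 min preincubation and 15 min binding, 25 °C | Detection: FRET, ex 480 nm, em 540 and 671 nm | Evaluation: % inhibition of FRET ratio versus controls | Benchmarks: DMSO wells as 0% and neomycin B wells as 100% inhibition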
PLK1 PBD inh = inhibitors of human Plk1 polo box domain binding. P53350. inhibition, %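 (tested at about 20 µM)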. hit rate 0.13% among 97,000. Plk1 PBD phosphopeptide binding, fluorescence polarization; in the data active = inhibition above about 34%, passing the limit was not always enough
Target sequence (P53350 whole entry, looked up, the tested form may be a part): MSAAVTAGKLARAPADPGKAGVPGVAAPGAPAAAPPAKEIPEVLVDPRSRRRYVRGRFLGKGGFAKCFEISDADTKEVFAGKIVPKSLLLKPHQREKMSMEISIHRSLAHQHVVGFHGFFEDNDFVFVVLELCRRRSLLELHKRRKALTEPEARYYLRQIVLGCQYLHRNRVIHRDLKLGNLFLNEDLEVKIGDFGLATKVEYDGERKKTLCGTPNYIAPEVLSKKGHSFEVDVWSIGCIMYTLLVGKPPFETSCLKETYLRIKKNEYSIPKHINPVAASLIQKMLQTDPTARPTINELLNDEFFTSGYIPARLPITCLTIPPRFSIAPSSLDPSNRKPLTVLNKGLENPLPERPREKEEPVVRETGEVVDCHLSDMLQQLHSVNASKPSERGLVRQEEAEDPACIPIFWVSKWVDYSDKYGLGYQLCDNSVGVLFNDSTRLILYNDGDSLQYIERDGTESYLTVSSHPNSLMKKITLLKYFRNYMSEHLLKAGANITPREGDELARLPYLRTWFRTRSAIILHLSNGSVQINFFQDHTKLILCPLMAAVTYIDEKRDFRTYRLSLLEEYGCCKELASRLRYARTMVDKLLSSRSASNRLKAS
Cav3 T inh = inhibitors of human Cav3.2 T-type calcium channel | Cav3.2-expressing cells, Fluo-4 calcium fluorescence FDSS; stronger effect = lower value | B-score at 10 µM | hit rate 4% among 100,000;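 active = single-dose well whose peak fluorescence ratio is a statistical outlier from its plate by either plate-standardised score or position-corrected B-score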
PLK1 inh = PLK1 (human) kinase inhibition. P53350. inhibition, % at 10 µM. hit rate 0.53% among 97,000. recombinant PLK1 kinase, TR-FRET peptide phosphorylation;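 active = inhibition of 50% or more in the single-concentration screen; inactive = inhibition below 50%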;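 also: 0% = DMSO max control and 100% = H-89 dihydrochloride min control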
The depositor's hits bear a star; · = not tested or not shown.

SMILES	Pyk2 oligo antag	FAK inh	HIV Rev-RRE inh	PLK1 PBD inh	Cav3 T inh	PLK1 inh
O=C(CSCC(=O)OCC(=O)c1ccc(Br)cc1)Nc1cccc2ccccc12	0.79	4.6	5.0	-12.3	-0.0339	-9.8
CCN(CC)CCCn1c(C)cc2c(c1=O)C(c1cccc(Cl)c1)C(C#N)=C(N)O2 (stereo unspecified)	1.59	-3.2	-1.6	46.5*	·	-4.6
CCCC(=O)OC(C(=O)Nc1cc(C(F)(F)F)ccc1Cl)c1ccccc1 (stereo unspecified)	-0.43	·	·	·	·	·
COc1ccc(-n2c(Cc3cccn3C)nnc2SCC(=O)Nc2cc(Cl)ccc2OC)cc1	·	·	·	·	-7.45*	·
CCC(C)(C)n1nnnc1C(c1ccc(C)cc1)N1CCN(Cc2ccc3c(c2)OCO3)CC1 (stereo unspecified)	-1.41	-2.2	6.1	0.0	-4.44*	-7.4
COn1c(SC2CCCCC2)nc2ccccc2c1=O	-0.42	3.2	10.1	-23.8	-1.73	-16.5
CCN1CCN(C(=O)c2ccc(Cn3c(=O)[nH]c4cc(OC)c(OC)cc4c3=O)cc2)CC1	-0.62	-1.2	5.7	6.1	-0.065	-0.9
O=C(Nc1cccc(F)c1)C1CCN(C(=O)c2ccc(Br)cc2)CC1	0.01	0.1	7.6	15.7	-4.34*	1.4
COc1ccc(C(=O)Nc2ccc(-c3ccc(C)o3)cc2)cc1S(=O)(=O)N1CCOCC1	-2.39	-0.3	-0.2	-1.9	0.346	-12.9
CCN1C(=O)N(c2cccc3ccccc23)C(C)=CC1(C)C	-0.78	-2.4	-4.3	-14.2	-5.68*	-5.0
COc1ccc(CNS(=O)(=O)c2cccc(S(=O)(=O)N3CCOCC3)c2)cc1	3.03	1.0	2.9	-9.3	-4.41*	-14.0
CNc1ccc(Br)cc(C(=O)/C=C/c2cccc(OC)c2)c1=O	0.88	6.3	53.0*	0.5	-0.812	-1.4
CCOc1ccc2c(c1)-c1c(ssc1=S)C(C)(C)N2	-0.4	4.2	-4.5	-11.9	-2.36	-13.2
CCn1c(COc2ccccc2C)nnc1SCC(=O)CC(=O)Nc1ccccc1	-0.49	-0.2	0.7	-3.1	-4.99*	-3.6
O=C(COc1cccc2ccccc12)N/N=C/c1ccc(Sc2nc3ccccc3s2)o1	0.61	0.9	12.1	-15.0	-2.9	-9.7
COc1ccc(C(C(=O)NC2CCCCC2)N(Cc2cccs2)C(=O)Cc2c[nH]c3ccccc23)cc1OC (stereo unspecified)	-2.39	3.9	-2.6	11.9	-3.36	-10.3
CCc1ccc(C(=O)NCc2ccc(Cl)cc2)cc1	-1.2	·	·	·	·	·
CCOC(=O)c1cc(-c2ccc(OC(F)F)cc2)nc2c1c(=O)[nH]c(=O)n2C	0.25	·	·	·	·	·
CCCc1cc(=O)[nH]c(SCC(=O)c2cc(C)n(C(C)COC)c2C)n1 (stereo unspecified)	-0.23	-7.6	7.7	0.6	·	-6.8
O=C(NCc1ccc(F)cc1)c1noc2c1CCCCC2	-0.38	·	·	·	-4.51	·
COc1cc(C(=O)NCCOc2cccc(C)c2)c(Br)c(OC)c1OC	0.29	-2.7	4.0	24.4	-0.0078	1.7
COc1cccc(C(=O)N(Cc2ccc3c(c2)OCO3)Cc2nc3ccccc3c(=O)[nH]2)c1	-3.44*	4.0	4.5	9.5	-0.0558	-9.0
CC(C)c1ccc(-c2nn(-c3ccccc3)cc2C2C(C#N)=C(N)OC3=C2C(=O)CC(C)(C)C3)cc1 (stereo unspecified)	-0.91	2.1	13.6	4.5	-5.26*	-14.4
CCC1CCCCN1S(=O)(=O)c1ccc(C(=O)Nc2nnc(-c3cccs3)o2)cc1 (stereo unspecified)	-2.86	-4.3	13.4	5.9	-8.51*	-10.9
FC(F)(F)c1cccc(-c2nnc(-c3ccccc3)c(N3CCOCC3)n2)c1	-3.87*	2.7	8.4	-16.5	-3.04	-9.4
Cc1cnc(NC(=O)CSc2nc3ccccc3s2)s1	-0.09	3.5	7.0	10.3	-4.61*	-2.1
N#CC1=C(N)Oc2cc(O)ccc2C1c1ccncc1 (stereo unspecified)	-0.13	-0.1	9.6	-25.1	-4.64*	5.7
CC(C)NC(=O)C1(O)c2ccccc2NC(=O)N1c1ccc(Cl)c(Cl)c1 (stereo unspecified)	1.3	·	·	·	-0.504	·
